Measured values reported in ChEMBL document CHEMBL3098105, “7,7'-Diazaindirubin--a small molecule inhibitor of casein kinase 2 in vitro and in cells” (Bioorg Med Chem, 2014).
The source made the active and inactive calls. No cut-off for these calls is given here.

Legend:
[1] = biological target: LIM domain kinase 1 (Homo sapiens) (UniProt P53667); experiment: Inhibition of human LIMK1 assessed as residual activity at 1 uM relative to control
K562 = experiment: Antiproliferative activity against human K562 cells after 3 days by sulforhodamine B assay; assay type: functional; details: K562, 72 h
Method in brief: (§1)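 Tested in the NCI 60 cell line panel. GI50 is the concentration giving 50% inhibition of cell growth, and values are the mean of two series of tests.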

[2] = biological target: Protein kinase C theta type (Homo sapiens) (UniProt Q04759); experiment: Inhibition of human PKCtheta assessed as residual activity at 1 uM relative to control
[3] = biological target: Mast/stem cell growth factor receptor Kit (Homo sapiens) (UniProt P10721); experiment: Inhibition of KIT (unknown origin) assessed as residual activity at 10 uM relative to control
[4] = biological target: Epidermal growth factor receptor (Homo sapiens) (UniProt P00533); experiment: Inhibition of EGF-R (unknown origin) assessed as residual activity at 10 uM relative to control
[5] = biological target: SRSF protein kinase 2 (Homo sapiens) (UniProt P78362); experiment: Inhibition of human SRPK2 assessed as residual activity at 1 uM relative to control
[6] = biological target: Ribosomal protein S6 kinase alpha-3 (Homo sapiens) (UniProt P51812); experiment: Inhibition of human Rsk2 assessed as residual activity at 1 uM relative to control
[7] = biological target: Dual specificity mitogen-activated protein kinase kinase 7 (Homo sapiens) (UniProt O14733); experiment: Inhibition of human MKK7beta assessed as residual activity at 1 uM relative to control
SNB-19 = experiment: Antiproliferative activity against human SNB19 cells after 3 days by sulforhodamine B assay; assay type: functional; details: SNB-19, 72 h
[8] = biological target: Mast/stem cell growth factor receptor Kit (Homo sapiens) (UniProt P10721); experiment: Inhibition of KIT (unknown origin) assessed as residual activity at 1 uM relative to control
[9] = biological target: Receptor-interacting serine/threonine-protein kinase 2 (Homo sapiens) (UniProt O43353); experiment: Inhibition of human RIPK2 assessed as residual activity at 1 uM relative to control
[10] = biological target: CDK9/cyclin T1 (Homo sapiens) (UniProt O60563+P50750); experiment: Inhibition of human CDK9/cyclin T1 assessed as residual activity at 1 uM relative to control; assay type: protein-complex assay
CCRF-CEM = experiment: Antiproliferative activity against human CCRF-CEM cells after 3 days by sulforhodamine B assay; assay type: functional; details: 72 h; method in brief: as §1
[11] = biological target: Platelet-derived growth factor receptor beta (Homo sapiens) (UniProt P09619); experiment: Inhibition of human PDGFRbeta assessed as residual activity at 1 uM relative to control
[12] = biological target: Ephrin type-A receptor 7 (Homo sapiens) (UniProt Q15375); experiment: Inhibition of human EphA7 assessed as residual activity at 1 uM relative to control
[13] = biological target: Serine/threonine-protein kinase 17A (Homo sapiens) (UniProt Q9UEE5); experiment: Inhibition of human DRAK1 assessed as residual activity at 1 uM relative to control
[14] = biological target: Casein kinase II (Homo sapiens) (UniProt P67870+P68400+P19784); experiment: Inhibition of CK2 in human HEK293 cells assessed as reduction of Akt phosphorylation at S473 at 0.25 to 8 uM after 2 hrs by Western blot analysis; assay type: cell-based
Method in brief: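 Cells were lysed in urea lysis buffer (6 M urea, NaF, Na3VO4, protease inhibitors). 20–40 µg protein was run on 10% SDS-PAGE and detected by ECL. Primary antibodies (pAkt S473, PARP, β-actin loading control) were used at 1:1000 overnight at 4 °C. DMSO was the vehicle control. For the pAkt blots, cells were treated for 2 h with Ly294002 as positive control.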

[15] = biological target: Tyrosine-protein kinase Fgr (Homo sapiens) (UniProt P09769); experiment: Inhibition of FGR (unknown origin) assessed as residual activity at 1 uM relative to control
[16] = biological target: Mitogen-activated protein kinase kinase kinase kinase 2 (Homo sapiens) (UniProt Q12851); experiment: Inhibition of human GCK assessed as residual activity at 1 uM relative to control
[17] = biological target: Mitogen-activated protein kinase kinase kinase 7 (Homo sapiens) (UniProt O43318); experiment: Inhibition of human TAK1 assessed as residual activity at 1 uM relative to control
SK-MEL-2 = experiment: Antiproliferative activity against human SK-MEL-2 cells after 3 days by sulforhodamine B assay; assay type: functional; details: SK-MEL-2, 72 h; method in brief: as §1
[18] = biological target: Protein kinase C alpha type (Homo sapiens) (UniProt P17252); experiment: Inhibition of human PKCalpha assessed as residual activity at 1 uM relative to control
[19] = biological target: Interleukin-1 receptor-associated kinase 1 (Homo sapiens) (UniProt P51617); experiment: Inhibition of human IRAK1 assessed as residual activity at 1 uM relative to control
MCF7 = experiment: Cell cycle arrest in human MCF7 cells assessed as accumulation at G1 phase at 1 uM after 24 hrs using propidium iodide staining by FACS analysis (reference value: 57.74%); assay type: functional
[20] = biological target: MAP kinase-interacting serine/threonine-protein kinase 2 (Homo sapiens) (UniProt Q9HBH9); experiment: Inhibition of human Mnk2 assessed as residual activity at 1 uM relative to control
[21] = biological target: Tyrosine-protein kinase Lyn (Homo sapiens) (UniProt P07948); experiment: Inhibition of human Lyn assessed as residual activity at 1 uM relative to control
[22] = biological target: Protein-tyrosine kinase 2-beta (Homo sapiens) (UniProt Q14289); experiment: Inhibition of human Pyk2 assessed as residual activity at 1 uM relative to control
[23] = biological target: Ephrin type-A receptor 8 (Homo sapiens) (UniProt P29322); experiment: Inhibition of human EphA8 assessed as residual activity at 1 uM relative to control
[24] = biological target: Myosin light chain kinase, smooth muscle (Homo sapiens) (UniProt Q15746); experiment: Inhibition of human MLCK assessed as residual activity at 1 uM relative to control
[25] = biological target: Serine/threonine-protein kinase VRK2 (Homo sapiens) (UniProt Q86Y07); experiment: Inhibition of human VRK2 assessed as residual activity at 1 uM relative to control
[26] = biological target: Serine/threonine-protein kinase pim-3 (Homo sapiens) (UniProt Q86V86); experiment: Inhibition of human Pim-3 assessed as residual activity at 1 uM relative to control
[27] = biological target: Mitogen-activated protein kinase 1 (Homo sapiens) (UniProt P28482); experiment: Inhibition of human MAPK2 assessed as residual activity at 1 uM relative to control
[28] = biological target: Serine/threonine-protein kinase MRCK beta (Homo sapiens) (UniProt Q9Y5S2); experiment: Inhibition of human MRCKbeta assessed as residual activity at 1 uM relative to control
[29] = biological target: Proto-oncogene tyrosine-protein kinase receptor Ret (Homo sapiens) (UniProt P07949); experiment: Inhibition of RET (unknown origin) assessed as residual activity at 10 uM relative to control
[30] = biological target: Tyrosine-protein kinase JAK2 (Homo sapiens) (UniProt O60674); experiment: Inhibition of JAK2 (unknown origin) assessed as residual activity at 10 uM relative to control

Mast/stem cell growth factor receptor Kit (Homo sapiens), sequence (P10721 whole entry): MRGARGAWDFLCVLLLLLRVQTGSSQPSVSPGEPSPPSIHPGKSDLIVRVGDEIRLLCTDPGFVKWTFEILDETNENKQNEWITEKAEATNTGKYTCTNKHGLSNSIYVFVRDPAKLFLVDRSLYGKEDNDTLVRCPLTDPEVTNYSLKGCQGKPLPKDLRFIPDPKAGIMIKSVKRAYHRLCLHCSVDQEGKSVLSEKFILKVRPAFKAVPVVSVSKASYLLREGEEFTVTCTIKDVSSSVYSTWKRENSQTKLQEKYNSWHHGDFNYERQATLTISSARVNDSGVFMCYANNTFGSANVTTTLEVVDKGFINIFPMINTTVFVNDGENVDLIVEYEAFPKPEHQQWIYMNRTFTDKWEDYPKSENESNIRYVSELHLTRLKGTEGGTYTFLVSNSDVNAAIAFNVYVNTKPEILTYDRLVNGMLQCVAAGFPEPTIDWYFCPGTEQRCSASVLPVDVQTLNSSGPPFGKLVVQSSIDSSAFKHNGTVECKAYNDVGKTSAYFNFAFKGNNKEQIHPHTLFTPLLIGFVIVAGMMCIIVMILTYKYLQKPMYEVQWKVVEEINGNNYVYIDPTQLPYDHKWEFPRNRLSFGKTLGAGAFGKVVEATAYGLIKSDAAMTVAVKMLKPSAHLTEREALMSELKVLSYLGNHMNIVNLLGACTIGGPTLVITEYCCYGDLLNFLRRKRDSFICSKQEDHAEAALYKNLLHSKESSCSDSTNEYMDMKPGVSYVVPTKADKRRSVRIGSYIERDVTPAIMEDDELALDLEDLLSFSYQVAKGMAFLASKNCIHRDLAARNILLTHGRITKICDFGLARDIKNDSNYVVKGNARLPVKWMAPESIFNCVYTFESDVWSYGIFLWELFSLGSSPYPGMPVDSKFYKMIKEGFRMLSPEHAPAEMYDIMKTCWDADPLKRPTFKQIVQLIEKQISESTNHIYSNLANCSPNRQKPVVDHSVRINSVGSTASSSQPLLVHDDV
Mitogen-activated protein kinase kinase kinase kinase 2 (Homo sapiens), sequence (Q12851 whole entry): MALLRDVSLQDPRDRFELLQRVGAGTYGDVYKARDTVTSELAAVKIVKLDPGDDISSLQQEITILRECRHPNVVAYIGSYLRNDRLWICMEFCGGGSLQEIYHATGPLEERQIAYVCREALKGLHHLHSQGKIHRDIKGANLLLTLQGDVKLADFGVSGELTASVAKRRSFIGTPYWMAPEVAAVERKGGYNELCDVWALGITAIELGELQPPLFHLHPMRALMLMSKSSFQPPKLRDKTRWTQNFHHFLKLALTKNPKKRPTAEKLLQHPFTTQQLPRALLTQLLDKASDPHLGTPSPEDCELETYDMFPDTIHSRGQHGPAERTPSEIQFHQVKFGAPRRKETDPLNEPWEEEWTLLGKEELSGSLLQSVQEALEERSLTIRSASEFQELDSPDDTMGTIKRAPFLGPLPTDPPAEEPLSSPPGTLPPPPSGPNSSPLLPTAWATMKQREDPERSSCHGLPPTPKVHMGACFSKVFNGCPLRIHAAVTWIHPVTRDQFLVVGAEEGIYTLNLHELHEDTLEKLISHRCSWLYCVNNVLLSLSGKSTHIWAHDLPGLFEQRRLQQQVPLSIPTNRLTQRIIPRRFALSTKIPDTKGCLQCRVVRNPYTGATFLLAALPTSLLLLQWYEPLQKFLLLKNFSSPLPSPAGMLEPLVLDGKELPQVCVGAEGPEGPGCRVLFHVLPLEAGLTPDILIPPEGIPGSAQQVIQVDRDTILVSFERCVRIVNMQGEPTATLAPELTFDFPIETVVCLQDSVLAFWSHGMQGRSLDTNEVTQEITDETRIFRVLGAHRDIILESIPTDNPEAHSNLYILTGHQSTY
Protein kinase C theta type (Homo sapiens), sequence (Q04759 whole entry, looked up): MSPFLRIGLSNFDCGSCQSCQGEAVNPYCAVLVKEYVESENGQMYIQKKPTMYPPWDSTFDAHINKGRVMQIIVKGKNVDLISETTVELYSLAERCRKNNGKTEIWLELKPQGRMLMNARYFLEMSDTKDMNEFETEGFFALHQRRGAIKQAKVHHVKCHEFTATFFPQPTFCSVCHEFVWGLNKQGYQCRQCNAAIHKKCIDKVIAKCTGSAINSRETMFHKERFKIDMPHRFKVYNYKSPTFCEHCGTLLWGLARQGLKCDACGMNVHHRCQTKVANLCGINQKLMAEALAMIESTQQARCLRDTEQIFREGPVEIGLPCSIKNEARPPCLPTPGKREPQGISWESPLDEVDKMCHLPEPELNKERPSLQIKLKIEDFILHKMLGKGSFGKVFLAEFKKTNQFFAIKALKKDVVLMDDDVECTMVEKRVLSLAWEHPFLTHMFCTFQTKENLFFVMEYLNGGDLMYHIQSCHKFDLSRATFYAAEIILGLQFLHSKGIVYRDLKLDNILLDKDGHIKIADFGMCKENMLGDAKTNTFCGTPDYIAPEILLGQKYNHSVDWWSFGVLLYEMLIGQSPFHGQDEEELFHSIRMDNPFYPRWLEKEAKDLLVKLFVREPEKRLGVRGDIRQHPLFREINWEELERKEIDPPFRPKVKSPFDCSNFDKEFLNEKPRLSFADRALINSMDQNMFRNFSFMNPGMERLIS
Proto-oncogene tyrosine-protein kinase receptor Ret (Homo sapiens), sequence (P07949 whole entry): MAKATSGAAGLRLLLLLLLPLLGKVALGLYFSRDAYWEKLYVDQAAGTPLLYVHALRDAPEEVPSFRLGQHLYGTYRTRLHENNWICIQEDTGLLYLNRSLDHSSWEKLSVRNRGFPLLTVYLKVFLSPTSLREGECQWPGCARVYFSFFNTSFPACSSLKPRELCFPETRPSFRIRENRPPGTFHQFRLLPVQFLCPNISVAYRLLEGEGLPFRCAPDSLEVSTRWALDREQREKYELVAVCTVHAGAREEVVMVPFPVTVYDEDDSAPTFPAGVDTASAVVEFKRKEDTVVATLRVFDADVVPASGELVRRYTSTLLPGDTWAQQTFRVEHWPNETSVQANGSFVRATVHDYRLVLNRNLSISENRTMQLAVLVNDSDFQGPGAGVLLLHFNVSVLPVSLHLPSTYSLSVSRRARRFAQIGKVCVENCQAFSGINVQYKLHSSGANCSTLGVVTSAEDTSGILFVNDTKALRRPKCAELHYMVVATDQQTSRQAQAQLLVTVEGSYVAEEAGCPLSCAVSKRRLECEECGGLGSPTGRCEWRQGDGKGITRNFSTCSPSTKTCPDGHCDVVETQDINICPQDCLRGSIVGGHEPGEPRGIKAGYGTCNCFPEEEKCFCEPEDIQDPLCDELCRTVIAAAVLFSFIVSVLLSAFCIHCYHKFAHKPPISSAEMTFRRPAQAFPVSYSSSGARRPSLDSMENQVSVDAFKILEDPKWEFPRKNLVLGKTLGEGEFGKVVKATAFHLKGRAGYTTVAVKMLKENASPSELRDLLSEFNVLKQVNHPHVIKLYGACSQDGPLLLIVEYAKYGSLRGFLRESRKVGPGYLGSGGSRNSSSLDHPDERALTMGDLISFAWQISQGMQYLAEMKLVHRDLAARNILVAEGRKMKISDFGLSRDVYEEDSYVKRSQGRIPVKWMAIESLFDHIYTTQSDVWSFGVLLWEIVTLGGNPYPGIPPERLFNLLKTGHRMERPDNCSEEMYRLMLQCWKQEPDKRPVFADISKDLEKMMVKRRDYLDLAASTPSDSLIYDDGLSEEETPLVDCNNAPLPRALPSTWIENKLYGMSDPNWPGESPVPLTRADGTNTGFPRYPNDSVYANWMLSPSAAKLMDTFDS
Dual specificity mitogen-activated protein kinase kinase 7 (Homo sapiens), sequence (O14733 whole entry): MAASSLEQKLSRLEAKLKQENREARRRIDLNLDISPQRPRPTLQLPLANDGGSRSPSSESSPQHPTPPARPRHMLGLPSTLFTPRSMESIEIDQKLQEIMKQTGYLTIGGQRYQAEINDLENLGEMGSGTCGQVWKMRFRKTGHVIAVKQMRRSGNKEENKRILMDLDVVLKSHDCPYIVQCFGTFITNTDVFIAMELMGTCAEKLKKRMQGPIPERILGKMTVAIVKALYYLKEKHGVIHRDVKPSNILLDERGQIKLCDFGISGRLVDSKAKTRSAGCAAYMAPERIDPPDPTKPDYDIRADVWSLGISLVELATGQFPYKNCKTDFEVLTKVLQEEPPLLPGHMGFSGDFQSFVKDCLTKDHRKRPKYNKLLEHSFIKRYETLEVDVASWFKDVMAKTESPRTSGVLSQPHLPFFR
Ephrin type-A receptor 7 (Homo sapiens), sequence (Q15375 28-998 limits assumed): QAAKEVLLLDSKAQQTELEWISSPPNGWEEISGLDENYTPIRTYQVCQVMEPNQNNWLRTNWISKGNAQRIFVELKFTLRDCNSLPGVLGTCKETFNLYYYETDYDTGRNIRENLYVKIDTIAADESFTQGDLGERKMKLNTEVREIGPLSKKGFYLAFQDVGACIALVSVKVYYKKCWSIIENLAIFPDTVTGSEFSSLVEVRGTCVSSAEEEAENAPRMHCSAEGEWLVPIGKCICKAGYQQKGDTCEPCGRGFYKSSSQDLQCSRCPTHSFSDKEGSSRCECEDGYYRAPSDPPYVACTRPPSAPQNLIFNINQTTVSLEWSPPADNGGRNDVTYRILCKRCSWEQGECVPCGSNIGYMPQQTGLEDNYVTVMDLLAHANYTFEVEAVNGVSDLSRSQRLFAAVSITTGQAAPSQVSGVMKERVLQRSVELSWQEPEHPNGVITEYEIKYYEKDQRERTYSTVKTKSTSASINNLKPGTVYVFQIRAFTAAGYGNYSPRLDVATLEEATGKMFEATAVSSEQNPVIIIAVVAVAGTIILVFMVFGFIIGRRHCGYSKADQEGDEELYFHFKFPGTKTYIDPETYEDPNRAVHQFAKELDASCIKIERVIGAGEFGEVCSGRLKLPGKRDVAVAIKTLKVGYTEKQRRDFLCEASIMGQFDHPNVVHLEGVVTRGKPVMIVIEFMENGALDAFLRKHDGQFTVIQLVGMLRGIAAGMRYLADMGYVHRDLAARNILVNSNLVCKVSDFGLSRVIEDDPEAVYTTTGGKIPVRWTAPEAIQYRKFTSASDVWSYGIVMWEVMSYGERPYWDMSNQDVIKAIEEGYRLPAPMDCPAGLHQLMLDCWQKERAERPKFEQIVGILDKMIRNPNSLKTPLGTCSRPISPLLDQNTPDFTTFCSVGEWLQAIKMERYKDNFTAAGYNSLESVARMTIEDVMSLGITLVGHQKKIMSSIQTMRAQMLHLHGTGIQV

Activity [1]: 80% | GI50 (K562): 2.26 µM | Activity [2]: 116% | Activity [3]: 73% | Activity [4]: 95% | Activity [5]: 108% | Activity [6]: 94% | Activity [7]: 103% | Activity [8]: 108% | Activity [9]: 85% | Activity [10]: 100% | GI50 (CCRF-CEM): 2.74 µM | Activity [11]: 160% | Activity [12]: 105% | Activity [13]: 99% | inhibition [14]: Active | Activity [15]: 95% | Activity [16]: 102% | Activity [17]: 95% | GI50 (SK-MEL-2): 1.71 µM | Activity [18]: 88% | Activity [19]: 89% | Activity [20]: 99% | Activity [21]: 123% | Activity [22]: 119% | Activity [23]: 114% | Activity [24]: 73% | Activity [25]: 110% | Activity [26]: 74% | Activity [27]: 104% | Activity [28]: 102% | Activity [29]: 97% | Activity [30]: 92%
SMILES: O=C1Nc2ncccc2/C1=C1/Nc2ncccc2C1=O
GI50 (SNB-19): 0.517 µM | Activity (MCF7): 63.05%
